Compound activity as filed in PubChem.
EBNA-1 inhibitor – EBNA-1 DNA-binding inhibitors, primary screen, biochemical, fluorescence polarization; inhibition, % at 14.8 µM; 300,000 compounds, 0.34% hits; in the data active = inhibition above about 28%
HCV NS3 hel inh – inhibitors of HCV NS3 helicase, primary screen, biochemical, Cy5 molecular beacon fluorescence | Hepatitis C virus NS3 helicase | NS3 helicase DNA unwinding | inhibition, % at 10.9 µM | 290,000 compounds, 0.56% hits;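 active = inhibition above the mean of all tested compounds plus 3 SD, set per campaign, cut at about 35% in these data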
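test system = hepatitis C virus NS3 helicase domain fragment enzyme | reagent = annealed dual-labelled DNA beacon duplex, ATP-started | times = 1 h at 25 °C | detection = Cy5 fluorescence, 0 and 60 min reads | read-out basis = percent inhibition from t60/t0 fluorescence ratio | control set = DMSO and thioflavine S | replication = one well per compound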
core dimer inh – inhibitors of HCV core protein dimerization, primary screen, biochemical, TR-FRET, high-throughput. TR-FRET GST/Flag-core106 dimerization, 1536-well. inhibition, % at 5 µM. 300,000 compounds, 0.33% hits. AID 1899, 2009;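 active = inhibition above the mean of all tested compounds plus 3 SD, set per screening campaign, cut at about 45% in these data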
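System: GST-tagged and Flag-tagged HCV core protein residues 1-106 / Input: core106 proteins, GST 13.5 nM and Flag 17 nM / Buffer or medium: KF-containing HEPES buffer, pH 7.45, DTT, CHAPS, BSA / Probe or stimulus: Eu-anti-GST and XL665-anti-Flag labelled anti-tag antibodies / Schedule: 4 h, 22.5 °C incubation / Technique: TR-FRET 671 and 617 nm emission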
SUMO HTRF inh – inhibitors of in vitro SUMOylation cascade, primary screen, biochemical, HTRF, uHTS. 290,000 compounds, 0.36% hits. inhibition, % at 35 µM. HTRF SUMOylation assay, SAE1/SAE2 + UBC9. AID 2006, 2009. SUMO-conjugating enzyme UBC9 (Homo sapiens), P63279; in the data active = inhibition above about 50%, passing the limit was not always enough
Target sequence (P63279 whole entry, looked up): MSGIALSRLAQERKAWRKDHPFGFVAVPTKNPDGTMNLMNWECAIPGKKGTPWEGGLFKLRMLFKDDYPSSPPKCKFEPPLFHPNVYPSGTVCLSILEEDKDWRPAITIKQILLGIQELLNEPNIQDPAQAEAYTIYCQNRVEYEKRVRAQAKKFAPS
ZTA counter – counter-screen for EBNA-1 inhibitors: inhibitors of Epstein-Barr virus ZTA; P03206; ZTA-DNA binding, fluorescence polarization; inhibition, % at 11 µM; 320,000 compounds, 0.15% hits; in the data active = inhibition above about 33%
Target sequence (P03206 whole entry, looked up): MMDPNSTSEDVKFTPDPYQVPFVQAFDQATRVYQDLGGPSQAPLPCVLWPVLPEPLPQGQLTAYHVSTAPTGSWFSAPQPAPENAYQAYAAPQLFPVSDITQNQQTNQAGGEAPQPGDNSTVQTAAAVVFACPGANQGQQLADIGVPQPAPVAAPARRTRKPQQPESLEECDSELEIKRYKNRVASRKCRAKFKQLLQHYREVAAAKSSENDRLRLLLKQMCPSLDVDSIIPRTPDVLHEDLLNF
A number is an active result; i = inactive; ? = inconclusive; nt = no result given. This is a sample that favours compounds with a hit; in the whole collection about 1.4% have one here.

SMILES	EBNA-1 inhibitor	HCV NS3 hel inh	core dimer inh	SUMO HTRF inh	ZTA counter
CC(=O)NC1C(=O)N(CCN2CCOCC2)c2ccc(Br)cc21 (stereo not drawn)	i	i	i	62	i
N#Cc1sc2nc(-c3ccccc3)cc(-c3ccco3)c2c1N	i	i	49.5	i	i
COCCn1c(C)cc(C(=O)COC(=O)c2ccc(NC(=O)CC#N)cc2)c1C	i	i	68	i	i
Cc1ccccc1NC(=O)CN1C(=O)N/C(=C\c2ccc(N3CCOCC3)c(F)c2)C1=O	55.6	i	i	i	i
O=C(CN1CCc2cc3c(cc2C1)OCCCO3)Nc1cccc(Br)c1	i	i	i	i	i
CCC(=O)OCCNc1cc(Sc2nccn2C)c2nonc2c1[N+](=O)[O-]	i	i	i	i	i
O=C(Nc1ccc(Cl)c([N+](=O)[O-])c1)c1cnccn1	i	i	55	i	i
N#CC1=C(N)Oc2cc(N)ccc2C1c1ccsc1 (stereo not drawn)	i	i	i	i	i
Nc1ccc2nc(-c3ccc(-c4nc5ccc(N)cc5[nH]4)cc3)[nH]c2c1	i	i	i	62	i
Cc1ccc2nc3c(cc(S(=O)(=O)c4ccccc4)c(=N)n3Cc3ccco3)c(=O)n2c1	i	i	i	80	i
O=C(N/N=C/c1ccc(-c2ccc(Cl)c(C(=O)O)c2)o1)c1cc2c(ccc3ccccc32)o1	i	i	i	51	i
O=Cc1ccc(N2N=C(c3ccccc3)CC2c2ccccc2)cc1 (stereo not drawn)	i	i	i	i	i
CCOc1ccc(/C=C/C2=Cc3c(sc(NC(=O)CSc4n[nH]c(N)n4)c3C#N)C(C)(C)C2)cc1	i	i	72	i	i
CC1(C)S[C@@H]2[C@H](NC(=O)COc3ccccc3)C(=O)N2C1C(=O)OCc1cc2ccccc2n1S(=O)(=O)c1ccccc1 (stereo partly drawn)	i	i	66	i	i
O=C(Nc1ccc2c(c1)CN(Cc1ccc(CO)o1)CC2)c1ccc(C(F)(F)F)cc1	i	i	58	i	i
COc1ccccc1CCC(=O)Oc1ccc(C#N)cc1OC	nt	i	nt	i	nt
O=C(/C=C/c1ccco1)Nc1cccc(NC(=O)/C=C/c2ccco2)n1	i	i	49.1	?	i
CN(C)CCCn1c(N)c(C#N)c2nc3ccccc3nc21	i	i	i	103	i
O=c1c2ccccc2nc(/C=C/c2cccnc2)n1Cc1ccccc1	nt	i	nt	82	nt
CCOc1ccc(N2Cc3ccccc3C2)cc1	i	i	i	i	i
COc1cc(/C=C2\CCCc3c2nc2ccccc2c3C(=O)O)cc(Br)c1O	i	i	i	i	i
O=C(COc1ccc2oc(-c3ccco3)cc(=O)c2c1)N1CCCCC1	i	i	i	52	i
COc1cc(C(C#N)N2CCC(c3ccccc3)=N2)ccc1O (stereo not drawn)	i	i	i	i	i
Cc1noc(C)c1CSCC(=O)N(C)CC(=O)Nc1ccccc1Cl	i	i	i	i	i
CCCCC(=O)NC(c1ccc(C(C)C)cc1)c1ccc2cccnc2c1O (stereo not drawn)	i	i	i	i	i
SMILES	EBNA-1 inhibitor	HCV NS3 hel inh	core dimer inh	SUMO HTRF inh	ZTA counter
O=C(NCc1ccncc1)c1ccc(S(=O)(=O)Nc2ccccc2)cc1	i	nt	i	nt	i
COc1c(F)c(F)c(C(=O)Nc2ccccc2N2CCN(C(C)=O)CC2)c(F)c1F	i	i	47	i	i
N#Cc1c2nc3ccccc3nc2n2cc(NC(=O)c3ccc(F)cc3)ccc12	nt	i	nt	nt	nt
COc1ccccc1CN(C)C(=O)C(NC(=O)Cc1cccc2ccccc12)C(C)C (stereo not drawn)	i	i	i	i	i
Cc1ccc(-c2ccccc2)n1-c1ccc(C(=O)O)cc1	i	i	i	i	i
Cc1cc(SCC(=O)NC(=O)NCc2ccco2)nc2c(C)cccc12	i	i	48	i	i
COc1ccc(NC(=O)CSc2ccc3c4c(cccc24)C(=O)c2ccccc2-3)cc1	i	i	i	i	i
CC1(c2ccccc2)NC(=O)N(CC(=O)NNC(=O)c2cccc(Cl)c2)C1=O (stereo not drawn)	nt	nt	nt	nt	i
CNc1snc(C)c1C(=O)OC(C)C(=O)Nc1ccc(F)cc1 (stereo not drawn)	nt	nt	nt	nt	i
CCCCSc1oc(-c2ccco2)nc1S(=O)(=O)c1ccccc1	i	i	i	i	i
O=C(c1ccc(C#CC2(O)CCCCC2)cc1)N1CCN(C(c2ccccc2)c2ccccc2)CC1	i	i	53	i	i
COc1cccc(C(=O)NOCc2ccccc2)c1OC	nt	nt	nt	nt	i
COc1ccc2c(c1)OC[C@H]1[C@H]2N2C(=O)c3cc(OC)c(OC)cc3NC(=O)[C@@]2(C)[C@H]1c1ccccc1	i	nt	46	nt	i
CCOC(=O)c1c(NS(C)(=O)=O)sc2c1CCC(C)C2 (stereo not drawn)	i	i	i	i	i
O=C(O)CN1C(=O)/C(=C\c2cccc(OCc3ccccc3F)c2)SC1=S	i	i	i	i	i
O=C(O)c1ccc(N2N=C(c3ccccc3)CC2c2ccccc2)cc1 (stereo not drawn)	i	i	i	62	i
COc1ccc(CN2CCN(Cc3cccc(F)c3)CC2)cc1OC	i	i	i	i	i
CCCCn1c(N)c(N(CC(C)C)C(=O)c2cc(-c3ccncc3)nc3ccccc23)c(=O)[nH]c1=O	i	nt	i	nt	i
CCn1c(SCc2nc3sc(C(=O)O)c(C)c3c(=O)[nH]2)nc2ccccc21	i	i	i	55	i
C=Cc1c(C)c2cc3[nH]c(cc4nc(cc5nc(cc1[nH]2)C(C)=C5CCC(=O)O)C(CCC(=O)O)=C4C)c(C)c3C=C	96	nt	i	nt	146
COc1ccc(NC(=O)Cn2cc(S(=O)(=O)Cc3ccccc3)c3ccccc32)c(OC)c1	i	i	52	i	i
O=C1CN(C(=O)CSc2nc(-c3ccccc3)cs2)c2ccccc2N1	i	i	i	i	i
N#Cc1c2ccc(OCC(N)=O)cc2n2ccccc12	i	i	i	62	i
CCn1c(SCC(=O)Nc2sc3c(c2C(N)=O)CCC(C)C3)nnc1-c1ccco1 (stereo not drawn)	i	i	56	i	i
CC1CCCC(NC(=O)CN2CCN(S(=O)(=O)c3cccs3)CC2)C1C (stereo not drawn)	nt	nt	nt	nt	i
O=C(O)CC(CN1C(=O)c2ccccc2C1=O)c1ccccc1 (stereo not drawn)	i	nt	i	nt	i
Cc1cc(OCCN2CCN(S(=O)(=O)c3ccccc3F)CC2)ccc1C(C)C	nt	nt	nt	nt	i
O=C(c1ccccc1)c1ccc2nc(-c3ccco3)c(-c3ccco3)nc2c1	i	i	47	95	i
Cc1ccccc1NC(=O)c1ccc(N/N=C/c2ccccc2O)c([N+](=O)[O-])c1	i	i	i	57	i
Cc1ccccc1NC(=O)Nc1nc2ccc(S(C)(=O)=O)cc2s1	155	i	i	i	38
